Experimental data published in ChEMBL document CHEMBL1125740, “Heterocyclic quinones. 17. A new in vivo active antineoplastic drug: 6,7-bis(1-aziridinyl)-4-[[3-(N,N-dimethylamino)propyl]amino]-5,8- quinazolinedione” (J Med Chem, 1991).
Values joined by “and” are separate entries in the source; they are usually repeats but may differ in a detail not shown here. Identical values can stand only once.

Tests used:
[1] = test system: P388; assay: Compound was evaluated in vivo for antitumor activity after intraperitoneal administration against P388/L-PAM(14) for change in body weight at an optimal dose of 0.125 mg/kg/injection at 1,4,7,11 day schedule.; format: functional, Mus musculus
[2] = test system: P388; assay: Compound was evaluated in vivo for antitumor activity after intraperitoneal administration against P388 (1313) for mortality range at an optimal dose of 0.4 mg/kg/injection; format: functional, Mus musculus
[3] = test system: B16; assay: Compound was evaluated in vivo for antitumor activity against B16 melanoma after injecting the compound intravenously for total dose.; format: functional, Mus musculus
In short: (§1)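 30-60 mg tumor fragments implanted sc by trocar on day 0 into C57Bl/6-derived hosts (B16) or C3H/He-derived hosts (16/C). Drug given iv on days 6, 9 and 13 (B16) or 6, 9 and 12 (16/C), 10 mice per group. Tumors measured by caliper. T/C % taken from median tumor burden of treated vs control groups on day 15 (B16) or day 14 (16/C). Body weight change per mouse recorded at nadir.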

[4] = test system: P388; assay: Compound was evaluated in vivo for antitumor activity after intraperitoneal administration against P388/L-PAM(14) for tumor free survivors at an optimal dose of 0.4 mg/kg/injection at 1,2,3,4 day schedule.; format: functional, Mus musculus
[5] = test system: P388; assay: Compound was evaluated in vivo for antitumor activity after intraperitoneal administration against P388/L-PAM(14) for mortality range at an optimal dose of 0.4 mg/kg/injection at 1,2,3,4 day schedule.; format: functional, Mus musculus
[6] = Compound was evaluated in vivo for antitumor activity against colon adenocarcinoma 38 after injecting the compound intravenously for median tumor burden; format: functional, Mus musculus
[7] = test system: P388; assay: Compound was evaluated in vivo for antitumor activity after intraperitoneal administration against P388/L-PAM(14) for total dose at an optimal dose of 0.5 mg/kg/injection at 1,4,7,11 day schedule.; format: functional, Mus musculus
[8] = test system: P388; assay: Compound was evaluated in vivo for antitumor activity after intraperitoneal administration against P388/L-PAM(14) for median day of death at an optimal dose of 0.2 mg/kg/injection at 1,2,3,4 day schedule.; format: functional, Mus musculus
[9] = test system: P388; assay: Compound was evaluated in vivo for antitumor activity after intraperitoneal administration against P388/L-PAM(14) for % increase in life span at an optimal dose of 0.1 mg/kg/injection at 1,2,3,4 day schedule.; format: functional; details: Mus musculus, P388, ip
[10] = test system: B16; assay: Compound was evaluated in vivo for antitumor activity against B16 melanoma after injecting the compound intravenously for percent T/C (value in parentheses indicates the day of evaluation); format: functional, Mus musculus; in short: as §1
[11] = Compound was evaluated in vivo for antitumor activity against Lewis Lung cercinoma after injecting the compound intravenously for percent T/C (value in parentheses indicates the day of evaluation); format: functional, Mus musculus
[12] = test system: M5076; assay: Compound was evaluated in vivo for antitumor activity against M5076 after injecting the compound intravenously for median tumor burden; format: functional, Mus musculus
[13] = test system: P388; assay: Compound was evaluated in vivo for antitumor activity after intraperitoneal administration against P388/L-PAM(12) for total dose at an optimal dose of 0.75 mg/kg/injection; format: functional, Mus musculus
[14] = test system: P388; assay: Compound was evaluated in vivo for antitumor activity after intraperitoneal administration against P388/L-PAM(14) for tumor free survivors at an optimal dose of 0.5 mg/kg/injection at 1,4,7,11 day schedule on day 60; format: functional, Mus musculus
[15] = test system: P388; assay: Compound was evaluated in vivo for antitumor activity after intraperitoneal administration against P388/L-PAM(14) for total dose at an optimal dose of 0.25 mg/kg/injection at 1,4,7,11 day schedule.; format: functional, Mus musculus
[16] = test system: B16; assay: Compound was evaluated in vivo for antitumor activity against B16 melanoma 2 after injecting the compound intravenously for total dose.; format: functional, Mus musculus
[17] = test system: P388; assay: Compound was evaluated in vivo for antitumor activity after intraperitoneal administration against P388 (1313) for median day of death at an optimal dose of 0.4 mg/kg/injection; format: functional, Mus musculus
[18] = test system: L1210; assay: Compound was evaluated in vivo for antitumor activity after intraperitoneal administration against L1210(935) for tumor free survivors at an optimal dose of 0.5 mg/kg/injection at 1,4,7,11 day schedule.; format: functional, Mus musculus
In short: (§2)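 L1210 leukemia, maintained in DBA/2 mice, was given ip as 10⁵ cells on day 0 to F1 hybrid or strain-of-origin mice over 18 g, in groups of 8. Dosing was ip from day 1, and mortality was checked daily. Median day of death counts dying mice only. %ILS = 100×(treated − control median day of death)/control median. Tumor-free survivors were counted on day 60. Weight change is g/mouse at nadir.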

[19] = test system: L1210; assay: Compound was evaluated in vivo for antitumor activity after intraperitoneal administration against L1210(935) for mortality range at an optimal dose of 1 mg/kg/injection at 1 day schedule.; format: functional, Mus musculus; in short: as §2
[20] = test system: P388; assay: Compound was evaluated in vivo for antitumor activity after intraperitoneal administration against P388/L-PAM(14) for median day of death at an optimal dose of 0.125 mg/kg/injection at 1,4,7,11 day schedule.; format: functional, Mus musculus
[21] = test system: L1210; assay: Compound was evaluated in vivo for antitumor activity after intraperitoneal administration against L1210(935) for median day of death at an optimal dose of 0.5 mg/kg/injection at 1 day schedule.; format: functional, Mus musculus; in short: as §2
[22] = test system: L1210; assay: Compound was evaluated in vivo for antitumor activity after intraperitoneal administration against L1210(935)for change in body weight at an optimal dose of 1 mg/kg/injection at 1 day schedule.; format: functional, Mus musculus; in short: as §2
[23] = test system: P388; assay: Compound was evaluated in vivo for antitumor activity after intraperitoneal administration against P388/L-PAM(14) for % increase in life span at an optimal dose of 0.125 mg/kg/injection at 1,4,7,11 day schedule.; format: functional; details: Mus musculus, P388, ip
[24] = test system: L1210; assay: Compound was evaluated in vivo for antitumor activity after intraperitoneal administration against L1210(935) for tumor free survivors at an optimal dose of 0.2 mg/kg/injection at 1-4 day schedule.; format: functional, Mus musculus; in short: as §2
[25] = Compound was evaluated in vivo for antitumor activity against Glasgow osteogenic sarcoma after injecting the compound intravenously for change in body weight.; format: functional, Mus musculus
In short: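 Glasgow osteogenic sarcoma in C57Bl/6-derived hosts: 30-60 mg fragments implanted sc by trocar on day 0. Drug given iv on days 3, 6 and 9, 7 mice per group. Tumors measured by caliper. Median tumor burden recorded on day 10. Body weight change per mouse recorded at nadir. Toxicity-related deaths counted.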

[26] = test system: P388; assay: Compound was evaluated in vivo for antitumor activity after intraperitoneal administration against P388 (1313) for mortality range at an optimal dose of 0.5 mg/kg/injection; format: functional, Mus musculus
[27] = test system: M5076; assay: Compound was evaluated in vivo for antitumor activity against M5076 after injecting the compound intravenously for toxicity related death.; format: functional, Mus musculus
[28] = test system: L1210; assay: Compound was evaluated in vivo for antitumor activity after intraperitoneal administration against L1210(935)for % increase in life span at an optimal dose of 1 mg/kg/injection at 1 day schedule.; format: functional; details: Mus musculus, L1210, ip, 24 h; in short: as §2
[29] = test system: P388; assay: Compound was evaluated in vivo for antitumor activity after intraperitoneal administration against P388 (1303) for mortality range at an optimal dose of 0.75 mg/kg/injection; format: functional, Mus musculus
[30] = Compound was evaluated in vivo for antitumor activity against colon adenocarcinoma 38 after injecting the compound intravenously for percent T/C (value in parentheses indicates the day of evaluation); format: functional, Mus musculus
[31] = Compound was evaluated in vivo for antitumor activity against mammary adenocarcinoma 16/C after injecting the compound intravenously for median tumor burden; format: functional, Mus musculus; in short: as §1

SMILES: CN(C)CCCNc1ncnc2c1C(=O)C(N1CC1)=C(N1CC1)C2=O
- Change in body weight [1]: 0.8 g mouse-1
- Mortality [2]: 39 days
- Total dose [3]: 0.6 mg/kg
- Survivors [4]: 0
- Mortality [5]: 27 days
- Tumor burden [6]: 416
- Total dose [7]: 2 mg/kg
- Median day of death [8]: 19
- ILS at 0.1 mg/kg [9]: 0%
- T/C [10]: 41% and 78%
- T/C [11]: 81%
- Tumor burden [12]: 29
- Optimal dose [13]: 0.75 mg/kg
- Survivors [14]: 0
- Total dose [15]: 1 mg/kg
- Total dose [16]: 1.8 mg/kg
- Median day of death [17]: 23
- Survivors [18]: 1
- Mortality [19]: 16 days
- Median day of death [20]: 15.5
- Median day of death [21]: 14
- Change in body weight [22]: 0.6 g mouse-1
- ILS at 0.125 mg/kg [23]: 10%
- Survivors [24]: 1
- Change in body weight [25]: 0.6 g mouse-1
- Mortality [26]: 30 days
- Toxicity [27]: 0
- ILS at 1 mg/kg [28]: 27%
- Mortality [29]: 65 days
- T/C [30]: 102%
- Tumor burden [31]: 1265 mg
